Kir21 inh – Kir2.1 (mouse) channel inhibition. actives 0.85% (n = 310,000). B-score at 10 µM. HEK293-Kir2.1, FluxOR thallium flux fluorescence; stronger effect = lower value;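 active means fluorescence ratio B-score at or below minus 3 SD of library scores, with starting-brightness B-score within 2 SD, cut at about -4.2 in these data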;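 further: channel flux triggered by added potassium and thallium sulfate stimulus; B-score of peak minus minimum fluorescence over baseline after thallium stimulus; more negative B-score means stronger Kir2.1 block with less thallium influx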
KCNQ1 block – human KCNQ1 channel inhibition. P51787. CHO-K1 KCNQ1, FluxOR thallium flux fluorescence; stronger effect = higher value. B-score at 10 µM. actives 1.3% (n = 310,000). AID 2642;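 active means compounds whose thallium flux B-score, printed positive for inhibition, exceeds three library SD while starting fluorescence stays within three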;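 further: channel opened by potassium depolarization with thallium stimulus after 20 min compound exposure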
KCNQ1 act – human KCNQ1 channel potentiation or activation | actives 0.35% (n = 310,000) | P51787 | AID 2648 | CHO-K1 KCNQ1, thallium flux FluxOR fluorescence; stronger effect = higher value | B-score at 10 µM;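 active means fluorescence ratio B-score, a plate-corrected score, at least three library SD, with initial intensity B-score within 5 SD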
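Schedule – 37 °C overnight plating, 90-min dark dye load, 20-min compound pretreatment · System – stable KCNQ1 CHO-K1 line · Probe or stimulus – thallium- and potassium-containing depolarizing buffer · Measured by – kinetic FluxOR fluorescence, 10 s baseline plus 110 s post-stimulus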
hERG rescue – shields human hERG channel from block by proarrhythmic agents; Q12809; CHO-hERG, FluxOR thallium flux, dofetilide IC70 present; activation (rescue from dofetilide block), less the hit threshold, % at 10 µM; actives 0.51% (n = 310,000); AID 1511;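 active means activation above the mean of controls blocked by dofetilide plus 5 SD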;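 further: thallium influx through hERG after potassium depolarization seen as dye fluorescence rise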
KCNK3 block – human KCNK3 channel inhibition, primary screen. CHO-KCNK3 thallium flux, FluxOR fluorescence; stronger effect = lower value. B-score at 10 µM. actives 0.84% (n = 340,000). AID 602410;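 active means B-score under library mean minus 4 SD, starting fluorescence ratio at most library mean plus 5 SD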;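 further: more negative B-score means stronger inhibition of thallium flux through KCNK3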
Target sequence (O14649 whole entry, looked up): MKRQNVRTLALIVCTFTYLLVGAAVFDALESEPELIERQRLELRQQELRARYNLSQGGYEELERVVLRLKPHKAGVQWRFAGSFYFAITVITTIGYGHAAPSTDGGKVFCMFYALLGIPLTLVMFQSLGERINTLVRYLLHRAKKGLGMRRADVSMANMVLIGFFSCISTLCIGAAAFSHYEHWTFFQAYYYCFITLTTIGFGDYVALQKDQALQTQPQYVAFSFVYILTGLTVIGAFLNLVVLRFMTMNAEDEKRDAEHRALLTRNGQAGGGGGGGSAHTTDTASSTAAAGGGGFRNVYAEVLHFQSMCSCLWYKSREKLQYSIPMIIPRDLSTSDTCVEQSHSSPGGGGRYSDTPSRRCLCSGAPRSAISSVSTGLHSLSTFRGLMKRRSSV
KCNK9 inh-1 – human KCNK9 channel inhibition; Q9NPC2; HEK293 KCNK9, FluxOR thallium flux fluorescence; stronger effect = lower value; B-score at 10 µM; actives 1.2% (n = 310,000);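 active means ratio B-score over 3 SD below the library mean, with starting fluorescence within 5 SD of its mean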;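 further: negative B-score means less thallium flux so channel inhibition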
hERG ctr – blocks human hERG, in counter-screen for Kir2.1 inhibitors | hERG-expressing cells, thallium flux | shares compounds with Kir21 inh | actives 20% (n = 320) | inhibition, % at 10 µM;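 further: host cells are CHO cells stably expressing hERG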
KCNK9 inh-2 – tests whether Kir2.1 inhibitors also affect human KCNK9. AID 2329. actives 5% (n = 320). KCNK9-expressing cells, ion flux inhibition. shares compounds with Kir21 inh. inhibition, % at 10 µM
Kir21 ephys inh – blocks mouse Kir2.1 current in automated electrophysiology. shares compounds with Kir21 inh. Kir2.1 cells, automated patch-clamp current inhibition. inhibition, % at 25 µM. actives 71% (n = 320)
KCNQ1 block val – human KCNQ1 channel inhibition, validation assay; actives 93% (n = 1,600); shares compounds with KCNQ1 block; AID 588353; inhibition, % at 10 µM; KCNQ1 cell line, FluxOR thallium flux fluorescence;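 active means primary screen active, with duplicate mean exceeding buffer control mean plus 3 SD of buffer wells, cut at about 28% in these data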;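 further: 0% = buffer control ratio and 100% = XE991 inhibitor control ratio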
CHO Tl flux – counter-screen for KCNQ1 inhibitors: effect in parental CHO cells. shares compounds with KCNQ1 block. parental CHO-K1, FluxOR thallium flux fluorescence ratio; stronger effect = lower value; zero means no signal rise above baseline. fluorescence ratio (Tl flux) at 10 µM. actives 21% (n = 1,600);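 active means mean of duplicate thallium-flux fluorescence ratios in parental host cells more than 5 SD below the buffer control mean, cut at about 0.38 in these data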;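 further: ratio is peak minus minimum fluorescence divided by baseline fluorescence; actives read low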
KCNQ2 spec – KCNQ1 inhibitor that also blocks rat KCNQ2 channel. shares compounds with KCNQ1 block. KCNQ2 cells, FluxOR thallium flux fluorescence. inhibition, % at 10 µM. actives 71% (n = 1,600). AID 651746;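 active means mean percent inhibition of the KCNQ2 thallium signal more than 5 SD above the buffer-only control wells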;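 further: KCNQ2 expressed in CHO cells; 0% = buffer control wells and 100% = XE-991 inhibitor control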
KCNQ1 KCNE1 spec – KCNQ1 inhibitor that also blocks human KCNQ1/KCNE1 channel; inhibition, % at 10 µM; shares compounds with KCNQ1 block; KCNQ1/KCNE1 cells, FluxOR thallium flux fluorescence; AID 652147; actives 77% (n = 1,600);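 active means mean percent inhibition of duplicate wells above the buffer-only control mean plus 3 SD of those controls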;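 further: 0% = buffer only wells and 100% = XE-991 inhibitor control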
KCNK9 inh conf – confirmation of human KCNK9 potassium channel inhibitors; shares compounds with KCNK9 inh-1; HEK293 KCNK9 cells, FluxOR thallium flux fluorescence; inhibition, % at 10 µM; actives 43% (n = 4,900); AID 492992;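 active means thallium signal inhibited by more than 5 SD of the compound-free buffer control wells, on both duplicate plates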;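 further: 0% = assay buffer control wells without compound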
Kir21 sel – mouse Kir2.1 off-target activity of KCNK9 modulators | shares compounds with KCNK9 inh-1 | Kir2.1 cells, FluxOR thallium flux fluorescence | inhibition, % at 10 µM | actives 4% (n = 4,900) | AID 492993;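 active means thallium signal drop more than 5 SD beyond the mean of the no-compound control wells, seen in both duplicate plates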;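 further: signal is fluorescence rise after thallium addition divided by baseline fluorescence; plate controls were assay buffer only for no effect and full block by chlorpromazine control for full effect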
HEK293 Tl ctr – second check of KCNK9 modulator effects in non-induced HEK293 cells | inhibition, % at 10 µM | AID 492997 | shares compounds with KCNK9 inh-1 | actives 40% (n = 4,900) | FluxOR thallium flux;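 active means thallium signal drop beyond 5 SD of the untreated control mean, on both duplicate plates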;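 further: plate controls were buffer only IC0 wells for no effect and SID17386958 at its maximal inhibitory level for full effect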
Numbers without * were called inactive; i = inactive; / = no result shown. Only some compounds are listed: those with a hit (about 3.7% of all), similar ones and a draw of the others. Unless noted, how the calls were made is not given here.

SMILES	Kir21 inh	KCNQ1 block	KCNQ1 act	hERG rescue	KCNK3 block	KCNK9 inh-1	hERG ctr	KCNK9 inh-2	Kir21 ephys inh	others
O=C(NNC(=S)NCc1ccc(Cl)cc1)c1ccc2c(c1)OCO2	1.6	i	i	-12	i	i	/	/	/
Cc1cc(NC(=O)C(C)SCC(=O)N(C)Cc2c(F)cccc2Cl)no1 (stereo not drawn)	/	/	/	/	i	/	/	/	/
O=C(O)c1cnn(-c2nc(-c3ccc(Cl)c(Cl)c3)cs2)c1C(F)(F)F	3	i	i	-4	i	i	i	i	i	KCNK9 inh conf=i;Kir21 sel=i;HEK293 Tl ctr=i
CCOC(=O)C(=NCCCN(C)C)NNc1cc(C(F)(F)F)ccc1Cl	-1.5	i	i	-13	i	i	/	/	/
NC(=O)SCC(=O)Nc1cccc(Cl)c1	-0.89	i	i	0	i	-10*	/	/	/	KCNK9 inh conf=58%*;Kir21 sel=i;HEK293 Tl ctr=36%*
Cc1cc(OCCOCCNCc2ccccc2)ccc1C(C)C	-7.8*	i	i	-17	i	i	49%*	i	52%*
Cc1cc(C(=O)Nc2cc(C)n(Cc3ccc(Cl)cc3)n2)no1	-1.2	i	i	-6	i	i	/	/	/
COc1ccc(-n2c(C)cc(C(=O)Cn3nc(C(=O)O)c4ccccc4c3=O)c2C)cc1	0.16	i	i	-7	i	i	/	/	/	KCNK9 inh conf=i;Kir21 sel=i;HEK293 Tl ctr=i
O=C(Oc1cccc(OC(=O)c2ccco2)c1)c1ccco1	-5.7*	i	i	-7	i	i	i	i	i
COc1cccc(C(C)NC(=S)NCc2ccc(Cl)cc2)c1 (stereo not drawn)	-7.8*	8*	i	-20	i	i	i	i	31%*	KCNQ1 block val=0;CHO Tl flux=0.52;KCNQ2 spec=i;KCNQ1 KCNE1 spec=i
COc1ccc(CN(C)CC(O)COC(c2ccccc2)c2ccccc2)c(OC)c1OC (stereo not drawn)	-6*	i	i	-10	i	i	69%*	i	i
CCOC(=O)C1CCN(Cc2c(O)ccc3ccccc23)CC1	-7.6*	i	i	-11	i	i	i	i	4.0%*
CCCCCSc1nc2c(c(=O)[nH]c(=O)n2C)n1CCc1ccccc1	0.24	i	i	-10	i	i	/	/	/

Assay outcomes: PubChem BioAssay, Johns Hopkins Ion Channel Center
